Source: ChEMBL document CHEMBL3576833, “Design and Synthesis of Acetylenyl Benzamide Derivatives as Novel Glucokinase Activators for the Treatment of T2DM” (ACS Med Chem Lett, 2015)
Activity calls are given as the source filed them. The calls are words filed in the database; no cut-off is given here.

How the values were obtained:
[1] = target: T1, Hexokinase-4 (Homo sapiens) (UniProt P35557); assay: Activation of recombinant human pancreatic glucokinase using 10 mM glucose as substrate assessed as enzyme half maximal saturation concentration at 1 uM by G6PDH coupled assay
T1 sequence (whole entry): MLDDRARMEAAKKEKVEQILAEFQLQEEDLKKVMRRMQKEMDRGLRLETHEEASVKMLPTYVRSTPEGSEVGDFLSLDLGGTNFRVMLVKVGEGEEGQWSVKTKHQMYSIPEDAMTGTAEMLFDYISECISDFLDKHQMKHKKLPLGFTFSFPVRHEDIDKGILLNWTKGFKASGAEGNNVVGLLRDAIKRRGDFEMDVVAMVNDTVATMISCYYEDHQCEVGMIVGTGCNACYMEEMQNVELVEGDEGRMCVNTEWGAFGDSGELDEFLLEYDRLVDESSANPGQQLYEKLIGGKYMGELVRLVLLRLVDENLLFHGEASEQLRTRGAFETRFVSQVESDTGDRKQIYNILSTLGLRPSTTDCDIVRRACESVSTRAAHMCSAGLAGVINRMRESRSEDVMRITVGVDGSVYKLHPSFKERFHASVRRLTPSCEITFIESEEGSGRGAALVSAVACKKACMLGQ

[2] = target: T2, Hexokinase-4 (Rattus norvegicus) (UniProt P17712); assay: Activation of glucokinase in rat primary hepatocytes assessed as increase in 5.6 mM 2-deoxy-D-[3H]-glucose uptake after 4 hrs by scintillation counting analysis relative to control; format: cell-based; conditions: Hepatocyte
T2 sequence (whole entry): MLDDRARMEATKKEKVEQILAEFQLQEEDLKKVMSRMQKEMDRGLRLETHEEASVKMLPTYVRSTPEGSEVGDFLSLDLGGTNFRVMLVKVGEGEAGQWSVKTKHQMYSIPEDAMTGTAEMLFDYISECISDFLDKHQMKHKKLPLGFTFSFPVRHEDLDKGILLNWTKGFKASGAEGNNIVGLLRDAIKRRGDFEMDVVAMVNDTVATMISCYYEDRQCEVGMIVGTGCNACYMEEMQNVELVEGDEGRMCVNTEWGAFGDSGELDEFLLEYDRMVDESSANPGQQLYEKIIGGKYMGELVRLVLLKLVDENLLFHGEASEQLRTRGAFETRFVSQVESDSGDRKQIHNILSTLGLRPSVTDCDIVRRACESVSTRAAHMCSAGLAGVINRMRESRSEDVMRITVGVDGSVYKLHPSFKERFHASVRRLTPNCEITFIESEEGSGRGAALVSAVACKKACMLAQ
Procedure, shortened: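 Rat primary hepatocytes; uptake measured under glucose stimulation, with glucose raised from 0 mM to 5.6 mM; activity expressed as fold increase in glucose uptake.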

[3] = target: T3, Hexokinase-1 (Homo sapiens) (UniProt P19367); assay: Effect on hexokinase-1 (unknown origin)
T3 sequence (whole entry): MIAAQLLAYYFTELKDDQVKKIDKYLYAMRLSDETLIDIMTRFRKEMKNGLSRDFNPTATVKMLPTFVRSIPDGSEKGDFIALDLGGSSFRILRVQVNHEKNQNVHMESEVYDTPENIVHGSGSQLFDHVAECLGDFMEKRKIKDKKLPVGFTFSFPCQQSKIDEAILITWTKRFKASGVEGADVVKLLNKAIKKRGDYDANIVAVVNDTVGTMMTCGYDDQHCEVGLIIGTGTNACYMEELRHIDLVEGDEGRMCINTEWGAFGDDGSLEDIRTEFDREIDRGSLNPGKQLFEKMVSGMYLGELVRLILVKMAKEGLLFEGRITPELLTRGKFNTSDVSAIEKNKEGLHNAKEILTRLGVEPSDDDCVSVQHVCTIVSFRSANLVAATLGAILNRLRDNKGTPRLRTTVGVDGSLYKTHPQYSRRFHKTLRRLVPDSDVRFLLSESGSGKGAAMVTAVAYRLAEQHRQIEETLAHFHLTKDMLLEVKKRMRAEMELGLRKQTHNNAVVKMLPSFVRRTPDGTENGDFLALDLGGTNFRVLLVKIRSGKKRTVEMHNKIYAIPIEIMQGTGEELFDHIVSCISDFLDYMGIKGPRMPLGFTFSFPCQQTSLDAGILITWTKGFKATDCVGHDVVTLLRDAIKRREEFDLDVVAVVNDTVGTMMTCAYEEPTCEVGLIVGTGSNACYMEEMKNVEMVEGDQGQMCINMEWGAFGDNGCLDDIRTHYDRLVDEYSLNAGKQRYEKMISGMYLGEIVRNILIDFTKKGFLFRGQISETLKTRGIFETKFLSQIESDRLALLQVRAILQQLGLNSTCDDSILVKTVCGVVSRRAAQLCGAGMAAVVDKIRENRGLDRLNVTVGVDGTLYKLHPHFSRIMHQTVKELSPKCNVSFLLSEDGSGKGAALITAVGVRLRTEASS

[4] = target: T4, Hexokinase-2 (Homo sapiens) (UniProt P52789); assay: Effect on hexokinase-2 (unknown origin)
T4 sequence (whole entry): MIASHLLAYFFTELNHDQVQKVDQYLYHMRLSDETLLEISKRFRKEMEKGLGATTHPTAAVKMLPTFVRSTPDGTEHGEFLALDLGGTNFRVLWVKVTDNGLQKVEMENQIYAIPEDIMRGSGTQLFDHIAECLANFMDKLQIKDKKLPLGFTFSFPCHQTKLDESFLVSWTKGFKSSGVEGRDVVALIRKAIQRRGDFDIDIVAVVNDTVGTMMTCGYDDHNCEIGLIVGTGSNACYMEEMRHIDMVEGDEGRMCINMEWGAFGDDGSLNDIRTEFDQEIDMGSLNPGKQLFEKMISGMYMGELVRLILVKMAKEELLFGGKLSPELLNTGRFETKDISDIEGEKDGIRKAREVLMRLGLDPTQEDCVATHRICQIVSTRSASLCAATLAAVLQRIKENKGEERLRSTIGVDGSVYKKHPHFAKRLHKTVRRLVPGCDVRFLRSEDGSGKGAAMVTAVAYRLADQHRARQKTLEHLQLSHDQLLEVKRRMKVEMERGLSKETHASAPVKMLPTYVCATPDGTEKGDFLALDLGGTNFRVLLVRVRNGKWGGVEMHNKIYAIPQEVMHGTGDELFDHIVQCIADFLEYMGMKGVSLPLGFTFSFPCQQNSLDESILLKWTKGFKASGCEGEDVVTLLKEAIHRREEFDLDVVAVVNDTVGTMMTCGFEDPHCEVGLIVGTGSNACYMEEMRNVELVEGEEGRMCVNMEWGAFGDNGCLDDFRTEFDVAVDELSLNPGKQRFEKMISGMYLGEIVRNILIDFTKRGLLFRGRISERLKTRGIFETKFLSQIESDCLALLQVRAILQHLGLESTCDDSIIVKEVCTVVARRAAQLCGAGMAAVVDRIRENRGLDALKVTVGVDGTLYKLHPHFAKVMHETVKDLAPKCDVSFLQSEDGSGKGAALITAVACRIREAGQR

[5] = target: T2, Hexokinase-4 (Rattus norvegicus); assay: Activation of glucokinase in 0 to 5.6 mM glucose-stimulated Sprague-Dawley rat pancreatic islets assessed as increase in insulin secretion after 1 hr by ELISA relative to control
Mus musculus [6] = assay: Antidiabetic activity in po dosed C57BL/6J mouse assessed as blood glucose lowering effect administered 30 mins prior to glucose challenge measured over 180 mins by OGTT; format: functional, organism-based
Procedure, shortened: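 Oral glucose tolerance test in C57BL/6J mice with oral dosing. Blood glucose was followed after the glucose challenge, and the result was expressed as the % reduction in blood glucose AUC.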

Mus musculus [7] = assay: Antidiabetic activity in C57BL/6J mouse assessed as reduction of blood glucose level at 10 mg/kg, po after 60 mins by fasted glucose tolerance test; format: functional, organism-based
Procedure, shortened: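 Fasted glucose tolerance test in C57BL/6J mice. Animals were fasted and dosed orally, with no glucose challenge. Blood glucose was measured at 60 min.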

Activity [1] [mM]	fold change (FC) [2]	SMILES	further results
1.23	2.18	COCCNc1cccc(C#Cc2cc(O[C@@H](C)COC)cc(C(=O)Nc3ccn(C)n3)c2)c1	
5.51	1.31	COC[C@H](C)Oc1cc(C#CCN(C)C)cc(C(=O)Nc2ccn(C)n2)c1	
0.51	2.83	COC[C@H](C)Oc1cc(C#Cc2cccc(NCCN3CCCC3)c2)cc(C(=O)Nc2ccn(C)n2)c1	
3.88	2.37	COC[C@H](C)Oc1cc(C#CCNc2ncccn2)cc(C(=O)Nc2ccn(C)n2)c1	
0.46	1.99	COC[C@H](C)Oc1cc(C#Cc2ccc3[nH]ccc3c2)cc(C(=O)Nc2ccn(C)n2)c1	
0.61	2.79	COC[C@H](C)Oc1cc(C#Cc2cccc(NCCN3CCCCC3)c2)cc(C(=O)Nc2ccn(C)n2)c1	
1.37	1.57	COC[C@H](C)Oc1cc(C#Cc2cccc(O)c2)cc(C(=O)Nc2ccn(C)n2)c1	
4.04	1.71	COCC#Cc1cc(O[C@@H](C)COC)cc(C(=O)Nc2ccn(C)n2)c1	
0.17	2.03	COC[C@H](C)Oc1cc(C#Cc2cccc(NCCN(C)C)c2)cc(C(=O)Nc2ccn(C)n2)c1	
0.73	2.05	COC[C@H](C)Oc1cc(C#Cc2ccc(N)cc2)cc(C(=O)Nc2ccn(C)n2)c1	
0.9	2.36	COC[C@H](C)Oc1cc(C#Cc2cccc(NCCn3ccnc3C)c2)cc(C(=O)Nc2ccn(C)n2)c1	
2.13	2.64	COC[C@H](C)Oc1cc(C#Cc2ccc3c(c2)OCO3)cc(C(=O)Nc2ccn(C)n2)c1	
2.01	1.91	CCN(CC)c1cccc(C#Cc2cc(O[C@@H](C)COC)cc(C(=O)Nc3ccn(C)n3)c2)c1	
0.84	2.16	COC[C@H](C)Oc1cc(C#Cc2cccc(N)c2)cc(C(=O)Nc2ccn(C)n2)c1	Activity [3]: inactive; Activity [4]: inactive; fold change (FC) [5]: 2.13; Activity (Mus musculus [6]): Dose-dependent effect
0.35	1.89	COC[C@H](C)Oc1cc(C#Cc2cccc(OCCN3CCOCC3)c2)cc(C(=O)Nc2ccn(C)n2)c1	
0.95	1.75	COC[C@H](C)Oc1cc(C#Cc2cccc(OCC#N)c2)cc(C(=O)Nc2ccn(C)n2)c1	
0.73	2.64	COC[C@H](C)Oc1cc(C#Cc2ccccc2OC)cc(C(=O)Nc2ccn(C)n2)c1	
0.55	2.5	COC[C@H](C)Oc1cc(C#CCOC2CCCCO2)cc(C(=O)Nc2ccn(C)n2)c1 (stereo partly specified)	
0.73	2.43	COC[C@H](C)Oc1cc(C#Cc2cccc(OCCN3CCCC3)c2)cc(C(=O)Nc2ccn(C)n2)c1	
2.25	2.36	COC[C@H](C)Oc1cc(C#Cc2cccc(OCCN3CCCCC3)c2)cc(C(=O)Nc2ccn(C)n2)c1	
1.84	2.03	COC[C@H](C)Oc1cc(C#Cc2cccc(OC(C)C)c2)cc(C(=O)Nc2ccn(C)n2)c1	
0.76	2.43	COC[C@H](C)Oc1cc(C#Cc2cccc(N(C)C)c2)cc(C(=O)Nc2ccn(C)n2)c1	
		COC[C@H](C)Oc1cc(Oc2cnc(C(=O)N3CCC3)cn2)cc(C(=O)Nc2cnc(C)cn2)c1	Activity (Mus musculus [7]): Active
0.55	2.62	COC[C@H](C)Oc1cc(C#Cc2cccc(NCCN3CCOCC3)c2)cc(C(=O)Nc2ccn(C)n2)c1	
